ASAP1 inh = blocks human ASAP1-stimulated Arf1 GTP hydrolysis; inhibition, % at 16.5 µM; GDP FP detection; Q9ULH1; hit rate 0.19% among 360,000; in the data active means inhibition above about 25%;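 further: 0% = vehicle with enzyme and substrate and 100% = no enzyme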
Target sequence (Q9ULH1 325-724 limits assumed): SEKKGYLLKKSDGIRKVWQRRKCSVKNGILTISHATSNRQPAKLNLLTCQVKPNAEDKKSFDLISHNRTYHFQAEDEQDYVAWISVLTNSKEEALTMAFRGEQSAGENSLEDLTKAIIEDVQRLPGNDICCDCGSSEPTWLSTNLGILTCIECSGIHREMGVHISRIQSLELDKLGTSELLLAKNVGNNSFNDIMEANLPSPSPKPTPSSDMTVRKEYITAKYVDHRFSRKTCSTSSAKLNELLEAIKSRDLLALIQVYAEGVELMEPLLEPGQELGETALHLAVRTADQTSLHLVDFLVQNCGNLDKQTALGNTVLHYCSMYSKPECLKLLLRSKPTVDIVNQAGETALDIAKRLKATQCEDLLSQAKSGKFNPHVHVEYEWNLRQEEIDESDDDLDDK
Neddyl block = inhibitors of human cullin neddylation. TR-FRET cullin neddylation, biochemical. P61081+Q13564. AID 651699. hit rate 0.58% among 360,000. inhibition, % at 25 µM; in the data active means inhibition above about 36%
ARFGAP1 inhibitor = inhibits rat ARF GTPase activating protein 1; Q62848; Arfgap1-stimulated ARF1 GTP hydrolysis, GDP FP detection; inhibition, % at 16.5 µM; hit rate 0.26% among 360,000; AID 651572;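 active means inhibition above a per-plate limit, mean inhibition of low control wells plus 3 SD, cut at about 25% in these data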;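 further: 0% = DMSO wells with enzyme and 100% = wells lacking Arfgap1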
Target sequence (Q62848 1-136 limits assumed): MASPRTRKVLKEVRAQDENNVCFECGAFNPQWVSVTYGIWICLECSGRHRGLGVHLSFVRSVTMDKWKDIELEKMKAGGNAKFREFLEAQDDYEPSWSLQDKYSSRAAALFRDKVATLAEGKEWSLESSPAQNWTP
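System: truncated rat Arfgap1 GAP domain / Medium: HEPES-based buffer, pH 7.5 / Also added: N-terminally truncated human ARF1-GTP substrate / Incubation: enzyme reaction 120 min at 25 °C after 20 min preincubation / Measured by: FP of antibody-bound GDP Alexa 633 tracer, ex 620/em 688 nm / Replicates: singlicate, each compound tested once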
Cardio protect = myocardial damage modulation in H9c2 cells | H9c2 cardiomyocytes, H2O2 injury protection, ATPLite, 2 h | protection from H2O2 cell death, % at 20 µM | hit rate 0.63% among 360,000;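 active means compounds giving at least 50% protection of heart cells from peroxide-induced death in the single-dose screen, raw or plate-pattern-corrected value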;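 further: 0% = DMSO wells with peroxide and 100% = DMSO wells without peroxide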
The depositor's hits bear a star. In the library only some 1.6% were active in any assay of this set; here they are far more common.

`O=C(COC(=O)Cc1n[nH]c(=O)c2ccccc12)NNC(=O)c1ccc(Cl)cc1` gave ASAP1 inh -5, Neddyl block -18, ARFGAP1 inhibitor -2 and Cardio protect 66*.
For CCn1c(O)c(/C=N/N=C2CCCCC2)c2cc(C3=NNC(=O)CC3)ccc21 the results were ASAP1 inh 2, Neddyl block 24, ARFGAP1 inhibitor -15 and Cardio protect 54*.
For Cc1ccc2nc(Nc3nc(CSc4nnc(C)s4)cc(=O)[nH]3)nc(C)c2c1 the results were ASAP1 inh 3, Neddyl block -1, ARFGAP1 inhibitor -7 and Cardio protect 10.
Screening COc1ccc2c(c1OC)C(=O)N1c3ccccc3C(=O)N(c3ccccc3)C21 (stereo not drawn) returned ASAP1 inh 9, Neddyl block 0, ARFGAP1 inhibitor 1 and Cardio protect 54*.
`COc1ccc(N2C(=O)c3n[nH]c(C(C)C)c3C2c2ccc(F)cc2)cc1` (stereo not drawn) gave ASAP1 inh 14 and ARFGAP1 inhibitor -11.
Screening O=C(N/N=C/c1cn(-c2ccccc2)nc1-c1cccs1)c1ccccc1F returned Neddyl block 23 and Cardio protect 76*.
`COc1ccc(NC(=O)N(C)C[C@@H]2OCc3cnnn3CCCC(=O)N([C@H](C)CO)C[C@H]2C)c(OC)c1` gave ASAP1 inh 6 and ARFGAP1 inhibitor -5.
`CCOc1ccc2nc(NC(=O)c3cccc(N4C(=O)CCC4=O)c3)sc2c1` gave ASAP1 inh 1, Neddyl block 31, ARFGAP1 inhibitor 8 and Cardio protect 1.
For COc1cc2ccnc(C=O)c2cc1OC the results were Neddyl block 2 and Cardio protect 56*.
Cn1c(-c2ccc(Cl)cc2)cnc1N was read as ASAP1 inh 9, Neddyl block 19, ARFGAP1 inhibitor 2 and Cardio protect 69*.
Screening CCCCCCCCN1C(=O)[C@@H](CC(=O)NCCc2ccccc2OC)C[C@@]2(C(=O)OC)C1=C[C@H](C(C)(C)C)O[C@@H]2C returned ASAP1 inh 23 and ARFGAP1 inhibitor -3.
Screening Cn1c(=O)n(CCc2ccccc2)c(=O)c2c1nc1n2CCCN1Cc1ccccc1 returned ASAP1 inh -4, Neddyl block -5, ARFGAP1 inhibitor -5 and Cardio protect 116*.
`N#C/C(=C1\CCCN1)c1nc2ccccc2c(=O)[nH]1` gave ASAP1 inh 8, Neddyl block 11, ARFGAP1 inhibitor 0 and Cardio protect 74*.
Screening Cc1ccc(C(=O)O/N=C/c2c(C(F)(F)F)nn(C)c2Sc2ccc(Cl)cc2)cc1 returned ASAP1 inh -8, Neddyl block 3, ARFGAP1 inhibitor -3 and Cardio protect -14.
COc1ccccc1OCC(=O)N/N=C/c1cccc2cccnc12 was read as ASAP1 inh -10, Neddyl block -14, ARFGAP1 inhibitor 6 and Cardio protect 65*.
`Cc1cc(C)n(-c2ccc(C(=O)OC(C)C(=O)Nc3ccc(C(N)=O)cc3)cc2)n1` (stereo not drawn) gave ASAP1 inh -11, Neddyl block 8, ARFGAP1 inhibitor -1 and Cardio protect -2.
Screening O=C(N/N=C/c1ccccn1)c1ccc(Cl)cc1 returned ASAP1 inh 7, Neddyl block -5, ARFGAP1 inhibitor -11 and Cardio protect 0.
Screening COc1ccc(N2C(=O)c3ccccc3NC23CCC(C)CC3)cc1 (stereo not drawn) returned ASAP1 inh 5, Neddyl block 45*, ARFGAP1 inhibitor -5 and Cardio protect -2.
Screening CC1CCN(C(=O)COC(=O)c2n[nH]c(=O)c3ccccc23)CC1 returned ASAP1 inh 1, Neddyl block -22, ARFGAP1 inhibitor 10 and Cardio protect 62*.
`O=C(N[C@H](C(=O)N1CCC[C@H]1C(=O)NCCc1ccccc1Cl)c1ccccc1)C1CC1` gave ASAP1 inh 5 and ARFGAP1 inhibitor -1.
For CN(C)CCN1CCN(C2CN(Cc3ccc([N+](=O)[O-])cc3)S(=O)(=O)C2)CC1 (stereo not drawn) the results were ASAP1 inh -15, Neddyl block -17, ARFGAP1 inhibitor -13 and Cardio protect 3.
Screening CCCN1Cc2cccc(C(=O)NC(CC(=O)OCC)c3ccc(C)cc3)c2C1=O (stereo not drawn) returned ASAP1 inh 1, Neddyl block 1, ARFGAP1 inhibitor 8 and Cardio protect -1.
`c1ccc(CN2CCC(N3CCC(N4CCCCCC4)CC3)CC2)cc1` gave Neddyl block 7 and Cardio protect 1.
For CCN1C(=O)c2cccc3c(S(=O)(=O)NCc4ccccc4)ccc1c23 the results were ASAP1 inh -6, Neddyl block 57*, ARFGAP1 inhibitor 3 and Cardio protect 1.
Screening CC1CC(=O)c2cnc(Nc3cccc(C(F)(F)F)c3)nc2C1 (stereo not drawn) returned ASAP1 inh 5, Neddyl block 14, ARFGAP1 inhibitor 1 and Cardio protect 6.
For Cc1cccc(C)c1NC(=O)C(c1ccnc2ccccc12)N1CCN(C)CC1 (stereo not drawn) the results were ASAP1 inh -9, Neddyl block 0 and ARFGAP1 inhibitor 3.
Screening Nc1cc(Cl)ccc1C(=O)OCC(=O)NCc1cccs1 returned ASAP1 inh 0, Neddyl block 56*, ARFGAP1 inhibitor -9 and Cardio protect -5.
Screening COc1ccc(OC)c(Nc2nc(N)c([N+](=O)[O-])c(N3CCOCC3)n2)c1 returned ASAP1 inh 1, Neddyl block -17, ARFGAP1 inhibitor 2 and Cardio protect 52*.
Screening NC(=O)c1ncn([C@@H]2O[C@H](C(=O)Nc3ccc(C(=O)N4CCCCC4)cc3)[C@@H](O)[C@H]2O)n1 returned ASAP1 inh 12 and ARFGAP1 inhibitor 4.
c1cnc2c(c1)ccc1cccnc12 was read as ASAP1 inh -5, Neddyl block -8, ARFGAP1 inhibitor 6 and Cardio protect 60*.
`Cc1ccc(S(=O)(=O)N2CCCc3nc(-c4ccccc4)ccc32)cc1` gave ASAP1 inh 10 and ARFGAP1 inhibitor 14.
O=C(Cc1n[nH]c(=O)c2ccccc12)OCC(=O)c1ccc2c(c1)OCCO2 was read as ASAP1 inh 4, Neddyl block -9, ARFGAP1 inhibitor 7 and Cardio protect 66*.
Screening Nc1ncc(-c2ccccc2)n1CC1CCCO1 (stereo not drawn) returned ASAP1 inh 2, Neddyl block 4, ARFGAP1 inhibitor -2 and Cardio protect 62*.
`C=CC[C@@H](CC(=O)N[C@@H](CO)Cc1ccccc1)C(=O)NC[C@H](OC(=O)[C@@H](CC=C)Cc1ccc(F)cc1)c1ccccc1` gave ASAP1 inh 12, Neddyl block -11, ARFGAP1 inhibitor 3 and Cardio protect 32.
O=c1[nH]n(Cc2ccccc2)c(=O)c2ccccc12 was read as ASAP1 inh 7, Neddyl block -9, ARFGAP1 inhibitor -11 and Cardio protect 56*.
`CCc1nc(N2CCCCC2)c2oc3ccccc3c2n1` gave ASAP1 inh 2, Neddyl block 5, ARFGAP1 inhibitor -6 and Cardio protect -8.

Compound activity (PubChem)
